High-throughput results: PubChem BioAssay, The Scripps Research Institute Molecular Screening Center
CHRM5 antagonist: blocks acetylcholine activation of human M5 receptor; P08912; CHO-hM5 cells, Fluo-8 calcium fluorescence, ACh EC80; inhibition, % at 3 µM; 360,000 compounds, 0.59% hits; AID 624040;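 active = inhibition above a per-plate cutoff, the mean of that plate's test compounds plus 3 SD, cut at about 27% in these data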
Target sequence (P08912 whole entry, looked up): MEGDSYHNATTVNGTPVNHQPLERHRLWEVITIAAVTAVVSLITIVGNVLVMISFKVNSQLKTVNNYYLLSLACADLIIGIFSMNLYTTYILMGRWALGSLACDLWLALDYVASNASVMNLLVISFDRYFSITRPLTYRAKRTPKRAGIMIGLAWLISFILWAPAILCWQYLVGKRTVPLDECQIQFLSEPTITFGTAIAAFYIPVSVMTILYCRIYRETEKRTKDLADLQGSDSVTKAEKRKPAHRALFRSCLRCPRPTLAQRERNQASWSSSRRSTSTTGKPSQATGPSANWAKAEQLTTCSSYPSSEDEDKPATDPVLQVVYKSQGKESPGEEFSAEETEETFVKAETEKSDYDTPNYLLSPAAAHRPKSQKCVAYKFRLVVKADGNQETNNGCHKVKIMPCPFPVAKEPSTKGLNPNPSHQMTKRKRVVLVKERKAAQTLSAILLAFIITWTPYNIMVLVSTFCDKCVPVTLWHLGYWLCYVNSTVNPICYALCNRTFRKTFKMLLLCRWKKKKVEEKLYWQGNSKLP
CHRM4 antagonist: CHRM4 antagonism in calcium assay; P08173; CHO-hM4 cells, ACh EC80, Fluo-8 calcium fluorescence; 360,000 compounds, 0.73% hits; inhibition, % at 3 µM;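 active = inhibition above its plate's cutoff, the mean inhibition of sample wells plus 3 SD, cut at about 27% in these data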
M4 PAM: CHRM4 positive allosteric modulation | P08173 | CHO-K1 hM4/Gqi5, Fluo-8 calcium fluorescence, ACh EC20; 0% = ACh EC20, 100% = maximal ACh | activation, % at 3 µM | 360,000 compounds, 0.4% hits | AID 624126;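 active = activation above its plate's cutoff, the mean activation of sample wells plus 3 SD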
M5 PAM: potentiates acetylcholine response at human M5 receptor; P08912; CHO-K1 hM5, Fluo-8 calcium, ACh EC20 PAM; 0% = ACh EC20, 100% = ACh EC100; activation, % at 3 µM; 360,000 compounds, 0.3% hits; AID 624038;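 active = activation above the run cutoff, the mean activation of all test compounds plus 3 SD, cut at about 18% in these data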
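Replicates: One well per compound, no replicates | System: Human M5 receptor in CHO-K1 cells | Benchmarks: Low control EC20 acetylcholine (0%), high control EC100 acetylcholine (100%) | Probe or stimulus: Acetylcholine, EC20 level | Times: Fluo-8 loading 80 min at 37 °C plus 30 min room temperature | Signal: Intracellular calcium via Fluo-8 fluorescence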
CHRM5 agonist: agonists of human muscarinic M5 receptor (CHRM5) | P08912 | CHO-K1 hM5 cells, Fluo-8 calcium fluorescence; 0% DMSO wells, 100% maximal acetylcholine response | activation, % at 3 µM | 360,000 compounds, 0.19% hits | AID 624037;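 active = activation above the run's mean over test compounds plus 3 SD, cut at about 23% in these data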;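 also: signal is peak over basal fluorescence ratio across the kinetic read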
M4 ag: CHRM4 agonism in calcium assay; CHO-K1 hM4/Gqi5, Fluo-8 calcium fluorescence; vehicle 0%, full acetylcholine response 100%; P08173; 360,000 compounds, 0.14% hits; activation, % at 3 µM; AID 624127;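 active = activation above the run mean over all test wells plus 3 SD, cut at about 32% in these data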;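 also: peak over basal fluorescence ratio per well then scaled between controls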
Of the large screens only hits and unclear results are named; the others gave an inactive call. Shown are actives, neighbours in structure and some others; about 1.9% of the full set was active somewhere.

OCCN(CC#CCC(O)(c1ccccc1)C1CCCC1)CCO (stereo not given)	none
CC(C)N(C(=S)Nc1cccc(S(=O)(=O)N(C)C)c1)c1ccccc1	M5 PAM 19.0
OCC1(Cc2ccccc2)CCN(CCCC2CCCC2)CC1	CHRM4 antagonist 49.1
C/C=C/c1cccc(-c2nc(C(=O)N3CCCCC3)cc3c2[C@H](CCO)N(C(=O)NC(C)C)C3)c1	none
Cc1ccccc1NC(=S)NC(=O)/C=C/c1ccco1	M5 PAM 22.0
CCOc1ccc(Cl)cc1-c1cc(C(=O)NCc2ccccc2OC)[nH]n1	none
OCCC1CN(Cc2nc(-c3ccccc3)cs2)CCN1C1CCCC1 (stereo not given)	CHRM4 antagonist 53
CC1(C(=O)Nc2ccc3c(c2)OCCO3)CSCC(=O)N1C1CC1 (stereo not given)	none
N[C@@]12CCc3nonc3[C@]1(O)CC(c1ccccc1)=[N+]2[O-]	M4 PAM 26
COC(=O)c1cnc(Oc2ccc(NC(=O)NC(=O)c3c(F)cccc3Cl)cc2)cc1C(F)(F)F	none
CC[N+](C)(CC)CCC(c1ccccc1)C1CCCCC1 (stereo not given)	CHRM5 antagonist 99.0, CHRM4 antagonist 97.1
COC(=O)C1=C(C)NC2=C(C(=O)CC(C)(C)C2)C1c1ccccn1 (stereo not given)	none
O=C(NCCN1CCCC(O)C1)c1cc(COc2cccc(C(F)(F)F)c2)on1 (stereo not given)	none
COc1ccc(-n2c(C)nn(C)c2=O)cc1	none
Cc1c(C(=O)OC(C)C(C)C[N+](C)(C)C)oc2ccccc12 (stereo not given)	CHRM4 antagonist 77
O=C(O)c1ccc(-c2cccc(-c3nn4c(=O)cc(N5CCNCC5)nc4s3)c2)cc1	none
CC(C)c1ccc(NC(=O)C2Cc3c(-c4ccc(Cl)cc4)ccnc3O2)cc1 (stereo not given)	none
CCCNC(=O)c1ccccc1NS(=O)(=O)c1ccc(OC)c(OC)c1	none
FC(F)(F)Oc1ccccc1C(c1nnnn1-c1ccc2c(c1)OCCO2)N1CCN(C/C=C/c2ccccc2)CC1 (stereo not given)	none
COc1ccc(S(=O)(=O)Nc2ccccc2C(=O)Nc2nc(-c3ccc(F)cc3)cs2)cc1OC	CHRM5 antagonist 43, CHRM4 antagonist 33
Cc1ccc2nc(SC(C)C(=O)N3CCOCC3)[nH]c2c1 (stereo not given)	M4 PAM 31
Cn1nc(OC(=O)Nc2cccc(Cl)c2)cc1C(F)(F)F	CHRM5 antagonist 27.4
Fc1ccc(Nc2nc(-c3ccncc3)nc3ccccc23)cc1	M4 PAM 23.6
O=C(OCC(=O)N1CCc2ccccc21)C1=COCCO1	M4 PAM 29
CC(=O)Oc1ccccc1N1C(=O)c2ccc(C(=O)O)cc2C1=O	CHRM4 antagonist 31.0
Cc1ccccc1S(=O)(=O)Cc1ccc(C(=O)N2CCN(c3cccc(C)c3C)CC2)o1	CHRM4 antagonist 34
O=C(NCc1cccnc1)c1cccc2c1C(=O)N(Cc1cccnc1)C2	M5 PAM 18.6
CC1(C)CC(=O)C=C(c2ccc(-c3cnc4ccccc4c3)cc2)C1=O	none
O=C(NNS(=O)(=O)c1ccc([N+](=O)[O-])cc1)C(=O)Nc1cccc(C(=O)O)c1	M4 PAM 18.6
COc1ccc(NC(=O)C(C)Oc2ccc(/C(C)=N\O)cc2)cc1 (stereo not given)	CHRM5 agonist 27
COc1ccccc1C(O)c1ncc(-c2ccccc2C)[nH]1 (stereo not given)	none
CN1C(=O)/C(=C/c2ccc(C(F)(F)F)cc2)Sc2ccc(C(=O)N3CCN(c4ccccn4)CC3)cc21	CHRM5 antagonist 37.0
COc1cc(/C=C2\SC(=Nc3ccccc3)N(CCc3c[nH]c4ccccc34)C2=O)ccc1OC(C)C(=O)O (stereo not given)	none
CC(C)c1c(C(=O)Nc2ccccc2)c(-c2ccccc2)c(-c2ccc(F)cc2)n1CC[C@@H](O)C[C@@H](O)CC(=O)O	none
